Test [1] has as its system Nucleic Acid. Kind of test: Relative DNA binding affinity was determined as difference in melting temperature (delta Tm) with the polynucleotide Poly (dAT)2 complex and alone Poly (dAT)2. The class given is nucleic-acid assay.
Test [2] deals with Nucleic Acid. Briefly: Apparent binding constant with polynucleotide Poly (dAT)2 complex measured by fluorescence assay. The following applies: in the assay text read “calf thymus DNA” for “polynucleotide Poly (dAT)2 complex”. The format is nucleic-acid assay. The essentials:
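Ethidium displacement by fluorescence: excitation 515 nm, emission read over 550-700 nm, [ethidium]/[DNA] molar ratio 12.6:10, drug 0.01-100 µM in BPE buffer pH 7.1. C50 for ethidium displacement taken from a fitted curve; Kapp = (1.26 µM/C50) × K_ethidium, with K_ethidium = 10⁷ M^-1.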

In another test the test system is PC-3. Kind of test: Cytotoxicity towards human prostate cancer PC 3 cell line was determined. The format is functional, cell-based. The essentials: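 PC 3 cells kept in RPMI 1640 with 10% FCS were seeded at 3 × 10⁴ cells/well. After 3 days they were serum-starved for 24 h, then stimulated with 10 ng/mL EGF plus transferrin 50 ng/mL and selenium 50 pg/mL, with compounds added. Growth was read by MTT colorimetry after a further 72 h.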

The subject of test [3] is Nucleic Acid. Kind of test: Apparent binding constant with calf thymus DNA measured by fluorescence assay.

The structures appear in SMILES notation.

In general, ΔTm refers to the change in melting temperature against a reference sample. One may read the IC50 as the midpoint of a concentration-inhibition curve. On to `COc1cc2nc3c(c4c2c(c1OC)N(C(=O)CN1CCN(C)CC1)CC4)Cc1cc(OCCCN2CCN(C)CC2)ccc1-3`, for which the ΔTm in the test on Nucleic Acid [1] came to 32.5 °C. The K app in the test with Nucleic Acid [2] was determined as 3.04e+06 M⁻¹. The IC50 in the test on PC-3 is > 1000 nM.

On to `COc1cc2nc3c(c4c2c(c1OC)NCC4)Cc1cc(OCCN)ccc1-3`, for which the ΔTm with Nucleic Acid [1] came to 14.8 °C. In the test on Nucleic Acid [2], the K app came out at 5.14e+06 M⁻¹. Moreover, in the test with PC-3, the IC50 was > 1000 nM.

Consider `COc1ccc2c(c1)Cc1c-2nc2cc(OC)c(OC)c3c2c1CCN3C(C)=O`, for which, in the test with PC-3, the IC50 is > 1000 nM.

Take `COc1ccc2c(c1)Cc1c-2nc2cc(OC)c(OC)c3c2c1CCN3`: the ΔTm with Nucleic Acid [1] turned out to be 0 °C. In addition, in the test on Nucleic Acid [2], the K app turned out to be 1700 M⁻¹. The IC50 in the test on PC-3 is > 1000 nM.

Regarding `COc1cc2nc3c(c4c2c(c1OC)N(C(C)=O)CC4)Cc1cc(OCCCN)ccc1-3`, the thermal shift (ΔTm) in the test on Nucleic Acid [1] stood at 6 °C. Besides, the half-maximal inhibitory concentration (IC50) in the test on PC-3 is > 1000 nM. For the same compound, the K app in the test on Nucleic Acid [3] turned out to be 293000 M⁻¹.

For the compound `COc1cc2nc3c(c4c2c(c1OC)N(C(=O)CN1CCN(C)CC1)CC4)Cc1cc(OCCN)ccc1-3`, in the test on Nucleic Acid [1], the ΔTm is 19.6 °C. Also, the K app with Nucleic Acid [2] turned out to be 503000 M⁻¹. In the test with PC-3, the IC50 was > 1000 nM.

Consider `COc1cc2nc3c(c4c2c(c1OC)NCC4)Cc1cc(OCCCN2CCN(C)CC2)ccc1-3`, for which, in the test on Nucleic Acid [1], the ΔTm was 10 °C. For the same compound, the K app in the test on Nucleic Acid [2] came to 301000 M⁻¹. This compound displayed an IC50 in the test on PC-3 of 6.5 nM.

As for `COc1cc2nc3c(c4c2c(c1OC)N(C(C)=O)CC4)Cc1cc(O)ccc1-3`, the ΔTm with Nucleic Acid [1] came to 3.1 °C. Further, the K app with Nucleic Acid [2] was 677000 M⁻¹. The IC50 in the test with PC-3 is > 1000 nM.

On to `COc1cc2nc3c(c4c2c(c1OC)N(C(=O)CN1CCN(C)CC1)CC4)Cc1cc(OCCCN)ccc1-3`, for which the ΔTm in the test on Nucleic Acid [1] amounted to 22.5 °C. Also, the IC50 in the test with PC-3 is > 1000 nM. Moreover, the K app in the test with Nucleic Acid [3] is 2.78e+06 M⁻¹.

Take `COc1cc2nc3c(c4c2c(c1OC)N(C(C)=O)CC4)Cc1cc(OCCN)ccc1-3`: the ΔTm in the test with Nucleic Acid [1] came to 7 °C. Also, the K app in the test on Nucleic Acid [2] came out at 990000 M⁻¹. Also, the IC50 with PC-3 was > 1000 nM.

Consider `COc1cc2nc3c(c4c2c(c1OC)NCC4)Cc1cc(OCCCN)ccc1-3`, for which the ΔTm in the test on Nucleic Acid [1] amounted to 15.8 °C. In addition, in the test on Nucleic Acid [2], the K app stood at 6.13e+06 M⁻¹. Further, the IC50 with PC-3 was > 1000 nM.

Take `COc1cc2nc3c(c4c2c(c1OC)NCC4)CCc1cc(O)ccc1-3`: the ΔTm in the test with Nucleic Acid [1] is 1.1 °C. Moreover, the K app in the test with Nucleic Acid [2] came to 1600 M⁻¹. In addition, the IC50 in the test on PC-3 is > 1000 nM.

As to `COc1cc2nc3c(c4c2c(c1OC)NCC4)Cc1ccccc1-3`, the ΔTm with Nucleic Acid [1] stood at 0 °C. Further, in the test with Nucleic Acid [2], the K app amounted to 3100 M⁻¹. In addition, the IC50 with PC-3 was > 1000 nM.

Turning to `COc1cc2nc3c(c4c2c(c1OC)N(C(C)=O)CC4)Cc1ccccc1-3`, the IC50 with PC-3 is > 1000 nM.

Turning to `COc1cc2nc3c(c4c2c(c1OC)NCC4)Cc1cc(O)ccc1-3`, the ΔTm with Nucleic Acid [1] was determined as 4 °C. For the same compound, the IC50 in the test with PC-3 was > 1000 nM. Also, the K app in the test with Nucleic Acid [3] came to 672000 M⁻¹.

As to `COc1cc2nc3c(c4c2c(c1OC)N(C(C)=O)CC4)Cc1cc(OCCCN2CCN(C)CC2)ccc1-3`, the ΔTm in the test with Nucleic Acid [1] worked out at 3.8 °C. The K app in the test on Nucleic Acid [2] amounted to 3.58e+06 M⁻¹. The IC50 in the test on PC-3 was > 1000 nM.

(Values after ChEMBL document CHEMBL1148358, “DNA binding to guide the development of tetrahydroindeno[1,2-b]pyrido[4,3,2-de]quinoline derivatives as cytotoxic agents” (J Med Chem, 2004).)
